Measured values: paper PMC7429274 (ACS infectious diseases, 2020)
Primed or numbered codes have the meaning given here. Ends that are not written are not given here. FITC′ = fluorescein isothiocyanate label

What was measured:
[1] = tested on: human primary neutrophils infected or not with PAO1-GFP+; assay: Human primary neutrophil infection model, imaging flow cytometry; type: cell-based
[2] = tested on: P. aeruginosa (strain PAO1); assay: Bacterial growth inhibition; type: cell-based, Pseudomonas aeruginosa; conditions: Fig. S3
Procedure, shortened: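 PAO1 grown from overnight culture (diluted 1:100 in LB without NaCl) at 37°C, 5% CO₂, 200 rpm to mid-log (OD₆₀₀ 0.5), pelleted, resuspended in Mueller-Hinton broth to OD₆₀₀ 0.1 (~10⁷ CFU/mL). Serially diluted FITC-labelled peptide added in triplicate; gentamycin 10 μg/mL positive control, PBS mock. OD₆₀₀ read every 30 min for 16 h at 37°C, 5% CO₂. Background-corrected mean OD normalised to PBS wells, as percentage.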

[3] = tested on: P. aeruginosa-infected wounds; assay: In vivo optical imaging in mouse infected wound model; set-up: species or system female BALB/c athymic nude mice; conditions: 6 h post probe injection, p<0.0035, Fig. S7
Procedure, shortened: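 Wounded mice (6 mm dorsal biopsies, 48 h recovery) had wounds inoculated with ~10⁷ cells of a 50:50 lux-tagged/TdTomato PAO1 mix or PBS. Cy5-labelled peptide probe (60 nmoles, tail vein) or PBS was injected 24 h later; groups n=4, 3, 2. Isoflurane-anaesthetised mice were imaged at 3, 6 and 18 h. Bioluminescence integration was 2 s; fluorescence excitation was 640 nm. ROI wound Cy5 was normalised to surrounding non-wound tissue.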

[4] = tested on: P. aeruginosa-infected wounds; assay: Ex vivo CLSM of sectioned wound tissue; type: in vivo, female BALB/c athymic nude mice; conditions: harvested after 18 h imaging
Procedure, shortened: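 Two 6 mm full-thickness dorsal wounds per mouse, occlusive dressing, 48 h recovery. Wounds were then inoculated with 60 μL containing ~10⁷ cells of a 50:50 mix of lux-tagged and TdTomato PAO1, or mock-treated with PBS. Cy5-labelled peptide probe, 60 nmoles, was given by tail vein 24 h later. After the 18 h imaging point, mice were CO₂-euthanised. Wounds were DAPI-stained (1 μg/mL, 10 min), fixed in 4% PFA for 24 h, OCT cryosectioned and imaged by CLSM.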

[5] = tested on: flow cell-grown P. aeruginosa PAO1 biofilms; assay: Peptide labeling of flow-grown biofilms by CLSM; type: cell-based, Pseudomonas aeruginosa; conditions: 24 h flow cell biofilms; for Biofilm labeling (CLSM): 2 μM peptide in PBS, 1 h, room temperature; for Labeling pattern / localization within biofilms (CLSM): 2 μM peptide, single slice at mid-height
[6] = tested on: P. aeruginosa aggregates (PAO1-mCherry) on A549 cells; assay: Epithelial cell infection model, CLSM colocalization with bacteria; type: cell-based, Pseudomonas aeruginosa; conditions: Cy5-labeled probes, Fig. S5
[7] = tested on: Human A549 type II alveolar epithelial cells; assay: Epithelial cell infection model, CLSM colocalization with epithelial cells; type: cell-based; conditions: uninfected A549 cells, Fig. S8
Procedure, shortened: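 A549 cells seeded at 20,000/well in RPMI 1640 with 10% FBS and 100 U pen/strep for 3 days to ~70% confluency, then prelabelled with 1 μM cell tracker blue for 20 min at 37°C. Washed twice in warm PBS, stained with 2 μM FITC-labelled peptide for 1 h at 37°C, washed twice, fixed in 4% paraformaldehyde for 30 min. CLSM with 60x oil objective.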

[8] = tested on: planktonic P. aeruginosa cells (PAO1, TdTomato); assay: Probe binding to planktonic cells by flow cytometry; type: cell-based, Pseudomonas aeruginosa; conditions: 10, 5 or 1 μM, 30 min, room temperature, Fig. S2
Procedure, shortened: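 PAO1 with constitutive TdTomato plasmid was diluted 1:100 in LB without NaCl and grown 3 h at 37°C, 200 rpm, to mid-log. Cells were pelleted, resuspended in PBS at 10⁸ CFU/mL, labelled with FITC-peptide, washed, and fixed in 4% PFA for 20 min. 10,000 events per sample, gated on FSC/SSC and excluding low-TdTomato events. FITC MFI was normalised to autofluorescence. Two biological replicates, mean ± standard deviation.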

Row | Substance | Biofilm labeling (CLSM) [5] | Targeting of epithelial cells in the absence of infection [7] | Labeling of planktonic P. aeruginosa cells (FITC MFI, flow cytometry) [8] | Labeling pattern / localization within biofilms (CLSM) [5] | further results
1 | (4Iph)(f)LPNSNHIKQGL-Cy5^b [4Iphf-HN17-Cy5] | retained similar biofilm targeting properties |  |  |  | Percentage of neutrophils that were Cy5+ ([1]; each of the four populations): greater than 87%; Colocalization between Cy5 and GFP (similarity feature) ([1]; every cell, all infected neutrophils regardless of morphology): < 0.2; Percentage of neutrophils that were Cy5+ ([1]; infected neutrophils with irregular morphology): 99.8%; Percentage of neutrophils that were Cy5+ ([1]; uninfected cells with normal morphology): 87.8%; Bactericidal effects against P. aeruginosa [2]: no bactericidal effects; Cy5 signal enhancement in infected wounds vs PBS-treated wounds [3]: reached statistical significance compared to PBS-treated wounds; Cy5 fluorescence in sectioned wound tissue (CLSM) ([4]; infected wound): intense, multi-focal pockets; Cy5 fluorescence in sectioned wound tissue (CLSM) ([4]; uninfected wound): minimal Cy5 fluorescence; Targeting in the epithelial cell infection model (Cy5 probes) [6]: biofilm specificity in the epithelial cell infection model
2 | (4Iph)(f)LPNSNHIKQGL-FITC^b [4Iphf-HN17-FITC] | biofilm labeling was observed | did not target epithelial cells in the absence of infection | to a lesser degree than LG21-FITC and LL37-FITC | penetrated into biofilms | 
3 | ^aFITC-KRNQRMARYRRGT ({FITC′}-KRNQRMARYRRGT) [UBIsc-FITC, reference compound] | failed to label biofilms |  | minimal targeting of P. aeruginosa cells |  | 
4 | ^aFITC-LLGDFFRKSKEKIGKEFKRIVQRIKDFLRNLVPRTES [LL37-FITC, reference compound] | biofilm labeling was observed |  | greatest targeting of planktonic cells | localized to the periphery of biofilms | 
5 | ^aFITC-LLPIVGNLLKSLLGWKRKRFG [LG21-FITC] | biofilm labeling was observed | did not target epithelial cells in the absence of infection | greatest targeting of planktonic cells | localized to the periphery of biofilms | 
6 | ^aFITC-TGRAKRRMQYNRR [UBI29-41-FITC, reference compound] | failed to label biofilms |  | minimal targeting of P. aeruginosa cells |  | 
7 | ^aFITC-WPRRPWRR ({FITC′}-WPRRPWRR) [WR8-Pro-FITC] | complete lack of binding |  | minimal targeting of P. aeruginosa cells |  | 
8 | ^aFITC-WWKKWWKK [WK8-FITC] | biofilm labeling was observed | moderate targeting of these cells | to a lesser degree than LG21-FITC and LL37-FITC | penetrated into biofilms | 
9 | ^aFITC-WWRRWWR [WR8-FITC] | biofilm labeling was observed | moderate targeting of these cells | to a lesser degree than LG21-FITC and LL37-FITC | penetrated into biofilms | 
